Results as given in ChEMBL document CHEMBL1140343, “3-Alkylamino-4H-1,2,4-benzothiadiazine 1,1-dioxides as ATP-sensitive potassium channel openers: effect of 6,7-disubstitution on potency and tissue selectivity” (J Med Chem, 2005).

Key:
[1] = organism: Rattus norvegicus; assay: Concentration required to inhibit insulin release in rat pancreatic islets by 50% upon incubation with the compound at 37 degree C for 90 mins; type: functional, organism-based; conditions: 1.5 h
Procedure, shortened: (§1)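 Islets isolated by collagenase digestion from fed Wistar rats (180–220 g); groups of 10 preincubated 30 min at 37 °C in bicarbonate-buffered salt medium with 2.8 mM glucose and 0.5% albumin, gassed O2/CO2 95:5. Then incubated 90 min at 37 °C with 16.7 mM glucose plus drug. Insulin measured by radioimmunoassay; release expressed as % of drug-free 16.7 mM glucose control. IC50 estimated.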

[2] = organism: Rattus norvegicus; assay: Percent residual insulin release in rat pancreatic islets upon incubation with the compound (1 uM) at 37 degree C for 90 mins; type: functional; procedure, shortened: as §1
[3] = organism: Rattus norvegicus; assay: Percent residual insulin release in rat pancreatic islets upon incubation with the compound (10 uM) at 37 degree C for 90 mins; type: functional; procedure, shortened: as §1
[4] = organism: Rattus norvegicus; assay: Percent residual insulin release in rat pancreatic islets upon incubation with the compound (0.1 uM) at 37 degree C for 90 mins; type: functional; procedure, shortened: as §1
[5] = organism: Rattus norvegicus; assay: Ratio of EC50 required to relax KCl induced rat aorta ring contractions to that of IC50 required to inhibit insulin release in rat pancreatic islets; type: functional
[6] = organism: Rattus norvegicus; assay: Concentration required to relax KCl induced rat aorta ring contractions by 50% upon incubation with the compound at 37 degree C for 90 mins; type: functional, organism-based; conditions: 1.5 h
Procedure, shortened: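 Endothelium-denuded transverse aortic rings (3–4 mm) from fed Wistar rats (180–220 g); isometric tension recorded by force transducer. After 60 min equilibration, rings contracted with 30 mM KCl; at stable tension, drug added cumulatively until maximal relaxation or 0.3 mM. Relaxation expressed as % of KCl contraction; EC50 taken from dose–response curves; mean ± SEM (n).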

[7] = organism: Rattus norvegicus; assay: Percent residual insulin release in rat pancreatic islets upon incubation with the compound (50 uM) at 37 degree C for 90 mins; type: functional; procedure, shortened: as §1

SMILES	IC50 [1] [nM]	Release [2] [%]	Release [3] [%]	Release [4] [%]	Selectivity [5]	EC50 [6] [nM]	Release [7] [%]
CC(C)NC1=NS(=O)(=O)c2cc(Cl)ccc2N1	730	36.2	4.9	90.4	49.7		
CC(C)NC1=NS(=O)(=O)c2cc(F)ccc2N1	760	47.3	3.7	96.9	56.7	43100	
O=S1(=O)N=C(NC2CCC2)Nc2cc(Cl)c(F)cc21	230	15.3	12.8	74.5	173.5	39900	
O=S1(=O)NC(NC2CCC2)=Nc2cc(Cl)c(Br)cc21	1210	57.2	9.5		5.5	6600	
O=S1(=O)NC(NC2CC2)=Nc2cc(Cl)c(Cl)cc21	3340	92.5	17.6		>9	> 30000	
O=S1(=O)NC(NC2CCC2)=Nc2cc(Cl)c(Cl)cc21	1250	58.1	8.4		10.1	12600	
CCCNC1=NS(=O)(=O)c2cc(Cl)c(Cl)cc2N1	1370	60.2	9.9		3.4	4700	
C=CCNC1=Nc2cc(Cl)c(Cl)cc2S(=O)(=O)N1	1890	68.5	13.5		0.63	1200	
COc1ccc2c(c1)S(=O)(=O)NC(NC(C)C)=N2	1750	67.6	8.5		156.6		
CCNC1=NS(=O)(=O)c2cc(OC)c(Cl)cc2N1	480	38	7.2	85.3	16.9	8100	
CC(C)NC1=NS(=O)(=O)c2cc(F)c(NC(C)C)cc2N1						> 200000	70.1
CC(C)CNC1=NS(=O)(=O)c2cc(F)c(F)cc2N1	5680	86.9	42.3		>5.3	> 30000	
COc1cc2c(cc1Cl)NC(NC1CCC1)=NS2(=O)=O	510	38.1	9.2	90	45.9	23400	
CC(C)NC1=NS(=O)(=O)c2cc(F)c(Cl)cc2N1	160	5.7	7	64.4	259.4	41500	
CCCNC1=NS(=O)(=O)c2cc(F)c(Cl)cc2N1	520	37.6	7.5	92	87.1	45300	
CCCNC1=NS(=O)(=O)c2cc(F)c(NCCC)cc2N1							104.1
COc1cc2c(cc1Cl)NC(NC(C)C)=NS2(=O)=O	240	20.6	7.7	73.8	154.2	37000	
CC(C)NC1=NS(=O)(=O)c2cc(Br)ccc2N1	470	34.9	8.1	91	10.2	4800	
CCNC1=NS(=O)(=O)c2cc(Cl)c(Cl)cc2N1	250	8.5	9.1	83.4	4	1000	
CC(C)NC1=NS(=O)(=O)c2cc(Br)c(Cl)cc2N1	260	25.7	7.5	73.3	21.5	5600	
CC(C)NC1=NS(=O)(=O)c2cc(Cl)c(Cl)cc2N1	280	13.2	6.3	84.9	8.2	2300	
CCNC1=NS(=O)(=O)c2cc(F)c(Cl)cc2N1	200	7.3	12.7	73.1	212	42400	
O=S1(=O)N=C(NC2CCC2)Nc2cc(NC3CCC3)c(F)cc21							88.6
CCCCCCNC1=NS(=O)(=O)c2cc(Cl)c(Cl)cc2N1			95.2			> 300000	
CCNC1=NS(=O)(=O)c2cc(Br)c(Cl)cc2N1	270	19.7	7.9	79.5	12.2	3300	
CCNC1=NS(=O)(=O)c2cc(F)c(F)cc2N1	370	22	10.5	94.5	180.3	66700	
CC(C)NC1=NS(=O)(=O)c2cc(F)c(F)cc2N1	300	22.9	6.1	81.6	341.3	102000	
CC1=Nc2ccc(Cl)cc2S(=O)(=O)N1 [DIAZOXIDE]		87.5	73.9		1		
